# HCV NS3 hel inh – blocks Hepatitis C virus NS3 helicase unwinding; 290,000 tested, 0.56% active; NS3 helicase DNA unwinding, Cy5 molecular beacon fluorescence; inhibition, % at 10.9 µM;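 active means inhibition above the mean of all tested compounds plus 3 SD, set per campaign, cut at about 35% in these data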;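 further: 0% = DMSO wells and 100% = thioflavine S control wells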
#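 Material: hepatitis C virus NS3 helicase domain fragment enzyme; measured by: Cy5 fluorescence, 0 and 60 min reads; control set: DMSO and thioflavine S; incubation: 60 min unwinding reaction at 25 °C after ATP addition; read-out basis: % inhibition from 60/0 min fluorescence ratio, DMSO 0%, thioflavine S 100%; repeats: singlicate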
# core dimer inh – blocks dimerization of HCV core protein | TR-FRET GST/Flag-core106 dimerization, 1536-well | inhibition, % at 5 µM | 300,000 tested, 0.33% active | AID 1899;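 active means inhibition above the mean of all tested compounds plus 3 SD, set per screening campaign, cut at about 45% in these data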
#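 Assay system: Tagged HCV core106 pair (GST and Flag) | Buffer or medium: KF-containing HEPES buffer, pH 7.45, DTT, CHAPS, BSA | Also added: Eu donor and XL665 acceptor anti-tag antibodies | Dosing: One concentration, 5 µM, in 0.5% DMSO | Timing: 4 h at 22.5 °C | Technique: TR-FRET 671 and 617 nm emission | Repeats: Singlicate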
# EBNA-1 inh – blocks EBNA-1 binding to DNA. 300,000 tested, 0.34% active. EBNA-1 DNA binding, fluorescence polarization. inhibition, % at 14.8 µM; in the data active means inhibition above about 28%
# ZTA DNA inh – blocks Epstein-Barr virus ZTA, an EBNA-1 counter-screen | 320,000 tested, 0.15% active | inhibition, % at 11 µM | ZTA-DNA binding, fluorescence polarization; in the data active means inhibition above about 33%
# Target sequence (P03206 whole entry, looked up): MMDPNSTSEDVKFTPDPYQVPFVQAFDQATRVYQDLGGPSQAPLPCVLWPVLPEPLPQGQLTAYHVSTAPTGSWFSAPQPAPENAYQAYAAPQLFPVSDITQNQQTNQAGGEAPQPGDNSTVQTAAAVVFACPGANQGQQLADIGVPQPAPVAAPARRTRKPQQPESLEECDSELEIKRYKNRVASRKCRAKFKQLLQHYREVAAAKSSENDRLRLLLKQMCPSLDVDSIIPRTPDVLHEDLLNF
# NS3 hel confirm – confirmation of Hepatitis C virus NS3 helicase inhibitors | shares compounds with HCV NS3 hel inh | NS3 helicase DNA unwinding, Cy5 molecular beacon fluorescence | inhibition, % at 10.9 µM | 1,600 tested, 31% active | AID 1943;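 active means inhibition above the mean of all tested compounds plus 3 SD, cutoff set per campaign, cut at about 36% in these data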
# DNA FID counter – displaces DNA intercalator in HCV helicase counter-screen | shares compounds with HCV NS3 hel inh | DNA fluorescent intercalator displacement, fluorescence | inhibition, % at 7.9 µM | 1,600 tested, 4% active | AID 1945; in the data active means inhibition above about 37%;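 further: 0% = vehicle and 100% = reference compound; higher means more displacement of ethidium bromide from the DNA hairpin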
# DNA FID DR – displaces fluorescent intercalator from DNA, HCV helicase counter-screen. 120 tested, under 10 active. fluorescent intercalator displacement from DNA, fluorescence. AID 2172. shares compounds with HCV NS3 hel inh. IC50, µM; call rule not given here
# Numbers without * were called inactive; . = not tested or not shown; + = active, no number. The list is not random: actives were taken first. Their share in the collection is about 1.2%.
SMILES,HCV NS3 hel inh,core dimer inh,EBNA-1 inh,ZTA DNA inh,NS3 hel confirm,DNA FID counter,others
NC(=O)Cn1c(=O)n(Cc2ccco2)c(=O)c2c3c(sc21)CCCCC3,39*,30,6,6,5,-13,
CCOc1cc(CNc2ccc(N(C)C)cc2)cc(Br)c1OCC(=O)NC(C)(C)C,53*,-31,+,+,16,-6,
Clc1cccc(C2Nc3cccc4cccc(c34)N2)c1,55*,47*,-14,2,-10,13,
Cc1ccc(N(C)C(=O)c2cc(S(=O)(=O)N3CCCC3)cn2C)cc1,15,-14,-12,-4,.,.,
COc1cc2cc(C#N)c(SCC(=O)Nc3cc(C)on3)nc2cc1OC,3,-122,12,0,.,.,
Cc1cc(C(=O)CSc2nn3c(=O)c(C(C)(C)C)nnc3s2)c(C)n1-c1ccc(F)cc1,40*,49*,1,1,3,-27,
COc1ccc(CN2CCN(C(=O)CCC(=O)c3ccc(C)s3)CC2)cc1OC,.,.,.,-12,.,.,
C=C[C@@H]1c2cc(C)ccc2N(S(=O)(=O)c2ccc(C)cc2)[C@H](c2ccc(OC(C)=O)cc2)C1(C#N)C#N,.,.,.,-13,.,.,
CCOC(=O)n1c(=O)n(C)c2ccc(Br)cc21,112*,-1,-4,-7,-3,6,
COc1ccc(-n2nc(C(=O)NCC(=O)Nc3cccc(Cl)c3)c3ccccc3c2=O)cc1OC,-30,-52,-26,-1,.,.,
CN(C)C(CNc1ncnc2sccc12)c1cccs1 (stereo not drawn),74*,-3,-7,-15,-13,4,
COc1ccc(-c2ccc(SCC(=O)NC3CCCC3)nn2)cc1OC,2,-11,-3,29,.,.,
C[C@H](CCC(=O)O)[C@H]1CC[C@H]2[C@@H]3CC[C@@H]4C[C@H](O)CC[C@]4(C)[C@H]3CC[C@]12C,.,1,9,5,.,.,
Cc1cc(N2C(=O)C(O)=C(C(=O)c3ccco3)C2c2cccc(Oc3ccccc3)c2)no1 (stereo not drawn),66*,6,-1,2,116*,2,DNA FID DR=>79
CC(NC(=O)Cc1ccc([N+](=O)[O-])cc1)c1ccc2c(c1)OCO2 (stereo not drawn),5,0,6,6,.,.,
C=CCN=c1scc(-c2ccco2)n1/N=C/c1ccc(O)c(O)c1O,40*,6,4,1,-2,14,
Cc1ccc(OCC(O)CN2CCOCC2)cc1C (stereo not drawn),0,1,-6,-13,.,.,
COc1ccccc1COc1ccc2c(C)c(CC(=O)O)c(=O)oc2c1C,48*,10,-7,12,15,-21,
CCc1cc2c(=O)n(Cc3ccco3)c(SCC(=O)N3CCCc4ccccc43)nc2s1,43*,22,7,3,25,-16,
O=C(O)c1ccc2nc(-c3ccco3)c(-c3ccco3)nc2c1,45*,.,.,.,67*,10,
Cc1sc2ncnc(N3CCN(Cc4ccccc4)CC3)c2c1-c1ccc(F)cc1,-38,3,6,2,.,.,
Cc1nc2nc(SCC(=O)NCCCN3CCCC(C)C3)nn2c(C)c1Cc1ccccc1Cl (stereo not drawn),-12,2,0,-9,.,.,
O=C(CCC(=O)c1cccs1)Nc1ccc(F)c(F)c1F,5,52*,-2,-2,.,.,
O=C(O)CN1C(=O)/C(=C/c2ccc(N3CCCCC3)o2)SC1=S,61*,-16,-4,3,27,0,
Cc1ccccc1NC(=O)Cn1nc(C(=O)O)c2ccccc2c1=O,0,-4,-2,1,.,.,
C[C@H]1c2cccc(O)c2C(O)=C2C(=O)[C@]3(O)C(O)=C(C(N)=O)C(=O)[C@@H](N(C)C)[C@@H]3[C@@H](O)[C@@H]21,.,-9,-9,-23,.,.,
O=S(=O)(N/N=C/c1ccccc1OCc1ccc(Cl)cc1)c1ccccc1,4,6,4,4,.,.,
O=C(O)C1Nc2c(O)cccc2C2C=CCC12 (stereo not drawn),58*,50*,42*,30,110*,14,DNA FID DR=>79
CCOc1ccc2noc3c2c1C(=O)c1ccccc1-3,0,-15,-10,2,.,.,
CCOC(=O)c1c(-c2ccccc2)csc1N1C(=O)Nc2ccccc2N1O,47*,8,0,3,72*,-12,

# Compound activity: PubChem, The Scripps Research Institute Molecular Screening Center
